From ChEMBL document CHEMBL1150273, “Aza-peptidyl Michael acceptors. A new class of potent and selective inhibitors of asparaginyl endopeptidases (legumains) from evolutionarily diverse pathogens” (J Med Chem, 2008)
Active and inactive are the calls of the source. The rule behind the calls is not given here.

What was measured:
[1] = test system: Schistosoma mansoni; assay: Inhibition of Schistosoma mansoni AE assessed as ratio of pseudo-first-order inhibition rate constant to inhibitor concentration
Procedure, shortened: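 Autoactivated recombinant SmAE added to six inhibitor concentrations (0–1 µM final) in 0.1 M citrate phosphate, 2 mM DTT, pH 6.8 with 20 µM Cbz-Ala-Ala-Asn-AMC; progress followed every 2 s for 30 min at 25 °C (ex 355, em 460 nm); kobs/[I] by nonlinear regression, corrected for substrate by factor 1.33.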

[2] = target: T1, Caspase-6 (Homo sapiens) (UniProt P55212); assay: Inhibition of caspase 6 assessed as ratio of pseudo-first-order inhibition rate constant to inhibitor concentration
T1 sequence (whole entry): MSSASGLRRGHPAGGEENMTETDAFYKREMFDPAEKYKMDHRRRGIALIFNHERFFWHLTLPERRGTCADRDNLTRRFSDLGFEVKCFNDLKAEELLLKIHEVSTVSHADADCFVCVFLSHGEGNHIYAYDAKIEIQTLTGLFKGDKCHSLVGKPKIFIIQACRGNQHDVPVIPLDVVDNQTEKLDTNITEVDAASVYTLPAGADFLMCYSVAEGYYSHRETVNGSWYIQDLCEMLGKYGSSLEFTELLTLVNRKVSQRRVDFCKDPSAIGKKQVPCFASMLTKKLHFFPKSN
Procedure, shortened: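 Caspase-6 at 5 nM final, assayed in the same Pipes/NaCl/CHAPS/sucrose/DTT buffer, pH 7.2, 37 °C with Ac-Asp-Glu-Val-Asp-AMC by the progress curve method; inhibitor stocks 5 × 10^-3 to 2.42 × 10^-6 M in DMSO; rates corrected for substrate using KM 236.35 µM.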

[3] = target: T2, Caspase-3 (Homo sapiens) (UniProt P42574); assay: Inhibition of caspase 3 assessed as ratio of pseudo-first-order inhibition rate constant to inhibitor concentration
T2 sequence (whole entry): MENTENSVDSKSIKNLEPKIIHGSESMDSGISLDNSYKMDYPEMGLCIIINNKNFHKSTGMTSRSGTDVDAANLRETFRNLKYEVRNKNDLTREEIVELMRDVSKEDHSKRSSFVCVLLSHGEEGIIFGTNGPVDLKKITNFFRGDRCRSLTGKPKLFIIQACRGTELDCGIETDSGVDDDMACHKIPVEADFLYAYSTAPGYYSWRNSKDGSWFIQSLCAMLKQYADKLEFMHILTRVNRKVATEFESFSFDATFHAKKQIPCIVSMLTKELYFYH
Procedure, shortened: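 Caspase-3 (1 nM final) preactivated 10 min at 37 °C in 40 mM Pipes, 200 mM NaCl, 0.2% CHAPS, 20% sucrose mixed 1:1 with 20 mM DTT, pH 7.2; enzyme added to inhibitor plus Ac-Asp-Glu-Val-Asp-AMC; progress curves 20 min at 37 °C (ex 360, em 465 nm); duplicates; rates corrected for substrate (KM 9.7 µM).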

[4] = Inhibition of Schistosoma mansoni AE expressed in Pichia pastoris after 20 mins
Procedure, shortened: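 Recombinant AE zymogens expressed in Pichia pastoris; SmAE and TvAE1 autoactivated in 0.5 M sodium acetate, 4 mM DTT, pH 4.5, 37 °C, 3 h to overnight; IrAE used without activation. Buffer 0.1 M citrate phosphate, 4 mM DTT, pH 6.8 (SmAE, TvAE1) or pH 5.5 (IrAE). Inhibitor 2.0–0.0002 µM final, 20 min preincubation at room temperature; 10 µM final Cbz-Ala-Ala-Asn-AMC, 20 min; IC50 from RFU/min vs concentration.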

[5] = Stability assessed as half life in citrate phosphate buffer at pH 5.8 in presence of dithiothreitol; type: physicochemical; conditions: citrate phosphate buffer with dithiothreitol

**Q.** Which Ratio [1] does the source give for `C[C@H](NC(=O)OCc1ccccc1)C(=O)N[C@@H](C)C(=O)NN(CC(N)=O)C(=O)/C=C/C(=O)N(C)Cc1cccc2ccccc12` here?
**A.** The Ratio was 16900 M⁻¹ s⁻¹.

**Q.** What about the Activity [2] of the same molecule?
**A.** Its Activity is “inactive”.

**Q.** What about the Activity [3] of the same molecule?
**A.** Its Activity is “inactive”.

**Q.** What about the IC50 [4] of the same molecule?
**A.** Its IC50 is 35 nM.

**Q.** With `CCOC(=O)/C=C/C(=O)N(CC(N)=O)NC(=O)[C@H](C)NC(=O)[C@H](C)NC(=O)OCc1ccccc1` as the molecule, how does the half-life [5] read?
**A.** Its half-life is 0.317 h.

**Q.** And the Activity [2]?
**A.** The Activity was “inactive”.

**Q.** And the Activity [3]?
**A.** The Activity was “inactive”.

**Q.** And the IC50 [4]?
**A.** The IC50 was 31 nM.

**Q.** For `C[C@H](NC(=O)OCc1ccccc1)C(=O)N[C@@H](C)C(=O)NN(CC(N)=O)C(=O)/C=C/C(=O)N(C)Cc1ccccc1`, which half-life [5] is on record?
**A.** The half-life was 6.27 h.

**Q.** What about the Activity [2] of the same molecule?
**A.** Its Activity is “inactive”.

**Q.** And the Activity [3]?
**A.** Its Activity is “inactive”.

**Q.** With `C[C@H](NC(=O)OCc1ccccc1)C(=O)N[C@@H](C)C(=O)NN(CC(N)=O)C(=O)/C=C/C(=O)N(Cc1ccccc1)Cc1ccccc1` as the molecule, how does the Ratio [1] read?
**A.** The Ratio was 5800 M⁻¹ s⁻¹.

**Q.** And the Activity [2]?
**A.** Its Activity is “inactive”.

**Q.** And the Activity [3]?
**A.** The Activity was “inactive”.

**Q.** What about the IC50 [4] of the same molecule?
**A.** Its IC50 is 45 nM.
